Measurements taken from ChEMBL document CHEMBL2151010, “Characterization of a designed vascular endothelial growth factor receptor antagonist helical peptide with antiangiogenic activity in vivo” (J Med Chem, 2011).
Activity calls are given as the source filed them. The calls are words filed in the database; no cut-off is given here. Residues, ends and D or L forms follow the SMILES beside them.

Experiments:
HUVEC [1] = test: Binding affinity to VEGFR in human HUVEC grown in serum deprived medium using fluorescein-labeled compound at 50 to 5000 nM after 5 mins by flow cytometry; assay type: cell-based
Method in brief: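 HUVECs (3 × 10^4/100 μL) were suspended in EBM-2 with 0.1% heparin and 0.1% BSA. They were incubated for 5 min at 4 C in the dark with fluorescein-labelled peptide (50, 500, 5000 nM). For competition, 500 nM labelled peptide was used with VEGF165 (0.05, 5, 500 nM). Cells were washed, resuspended in PBS and analysed by flow cytometry. A PE-conjugated anti-β-1 integrin antibody (1:100) was the technical control.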

HUVEC [2] = test: Antagonist activity at VEGFR in human HUVEC grown in serum deprived medium assessed as inhibition of VEGF165-induced ERK1/2 phosphorylation at 50 nM after 15-30 mins by Western blot analysis; assay type: functional, cell-based
Method in brief: (§1)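 Serum-starved HUVECs in EBM-2 with 0.1% heparin and 0.1% BSA were treated at 37 C for 15 and 30 min with peptide, with or without VEGF165 (25 ng/mL). Total lysates (25 μg) were run on 12% SDS-PAGE and blotted for phospho-ERK1/2 and phospho-AKT. Total ERK1/2, AKT and GAPDH served as loading controls. Detection was by HRP secondary antibody and ECL.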

HUVEC [3] = test: Antagonist activity at VEGFR in human HUVEC grown in serum deprived medium assessed as inhibition of VEGF165-induced AKT phosphorylation at 50 nM after 15-30 mins by Western blot analysis; assay type: functional, cell-based; method in brief: as §1
HUVEC [4] = test: Induction of apoptosis in human HUVEC grown in serum deprived medium assessed as caspase 3 activity at 12.5 to 50 nM after 8 hrs by spectrofluorometry; assay type: functional, cell-based
Method in brief: (§2)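 Lysates of serum-deprived HUVECs (2 × 10^4 cells) were prepared in 50 mM Hepes, 1 mM DTT, 0.1 mM EDTA, 0.1% NP-40 and 0.1% CHAPS. Protein (20 μg) was incubated with 20 μM Ac-DEVD-AMC at 37 C for 3 h. Released AMC was read by spectrofluorometry at 380 nm excitation and 440 nm emission.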

HUVEC [5] = test: Induction of apoptosis in human HUVEC grown in serum deprived medium at 12.5 nM after 24 hrs by annexin V/fluorescein isothiocyanate-based flow cytometry; assay type: functional, cell-based
HUVEC [6] = test: Inhibition of VEGF165-induced cell proliferation in human HUVEC grown in serum deprived medium at 12.5 to 50 nM after 24 hrs relative to acetyl-KQMYLELGYATIKWL-amide; assay type: functional
Method in brief: (§3)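 HUVECs were seeded at 1200 cells/well and switched after 24 h to EBM-2 with 0.1% heparin and 0.1% BSA. They were treated with peptide, with or without VEGF165 (25 ng/mL), for 24 or 48 h at 37 C. DNA content was measured with CyQUANT NF reagent (1 h, 37 C) at 485 nm excitation. Quadruplicate samples were used, and values were expressed as percentage of proliferating cells.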

HUVEC [7] = test: Inhibition of VEGF165-induced cell proliferation in human HUVEC grown in serum deprived medium at 12.5 to 50 nM after 48 hrs; assay type: functional; method in brief: as §3
A-375 [8] = test: Antitumor activity against human A375 cells xenografted in athymic nude-Foxn1 nu/nu mouse assessed as tumor growth inhibition at 200 nM intratumorally administered for 15 days measured after 15 days relative to untreated control; assay type: functional
Method in brief: (§4)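 A375 cells (5 × 10^6 in 150 μL Hanks' solution) were injected subcutaneously on the back of 6-week-old female athymic nude-Foxn1nu/nu mice. After one week, mice were randomized (10/group) to PBS (100 μL) or peptide (200 nM), given intratumorally twice weekly. Tumours were measured by caliper and volume was calculated as V = (ab²)/2. Groups were compared by ANOVA.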

A-375 [9] = test: Antitumor activity against human A375 cells xenografted in athymic nude-Foxn1 nu/nu mouse assessed as tumor growth inhibition at 200 nM intratumorally administered for 15 days measured after 15 days relative to acetyl-KQMYLELGYATIKWL-amide; assay type: functional; method in brief: as §4
A-375 [10] = test: Antitumor activity against human A375 cells xenografted in athymic nude-Foxn1 nu/nu mouse assessed as inhibition of tumor angiogenesis measuring CD31 expression at 200 nM intratumorally administered for 7 days by immunohistochemical analysis; assay type: functional
Method in brief: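 Tumours from A375 xenografts in nude mice, treated intratumorally with peptide (200 nM) or PBS twice weekly, were excised after 1 week. They were formalin-fixed and cut into 5 μm paraffin sections. Sections were stained for CD31 by avidin-biotin peroxidase with diaminobenzidine and counterstained with hematoxylin.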

HUVEC [11] = test: Antagonist activity at VEGFR in human HUVEC grown in serum deprived medium assessed as inhibition of VEGF165-induced ERK1/2 phosphorylation at 50 nM after 24 hrs by Western blot analysis; assay type: functional, cell-based
Method in brief: (§5)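 Whole-cell lysates (25 μg) were run on 12% SDS-PAGE and immunoblotted for phospho-ERK1/2 and phospho-RB. Total ERK1/2, RB and GAPDH were the loading controls. Read-out was ECL.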

HUVEC [12] = test: Antagonist activity at VEGFR in human HUVEC grown in serum deprived medium assessed as inhibition of VEGF165-induced RB phosphorylation at 50 nM after 15-30 mins by Western blot analysis; assay type: functional, cell-based
HUVEC [13] = test: Antagonist activity at VEGFR in human HUVEC grown in serum deprived medium assessed as inhibition of VEGF165-induced ERK1/2 phosphorylation at 12.5 nM after 24 hrs by Western blot analysis; assay type: functional, cell-based; method in brief: as §5
[14] = Half life of the compound; assay type: physicochemical
Method in brief: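 Peptide was diluted to a final 0.5 mg/mL in 25% (v:v) pooled human male AB serum at 37 C. Aliquots were taken at 0, 15, 30, 60, 90 and 120 min and at 24 h, centrifuged at 4 C and diluted to 0.1 mg/mL. Remaining intact peptide was quantified by RP-HPLC on a C18 column with 38–48% CH3CN (0.1% TFA) elution.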

[15] = Antiangiogenic activity against VEGF165-induced CD1 nude mouse endothelial cells at 200 nM after 21 days by FITC-based fluorescence microscopy
HUVEC [16] = test: Antagonist activity at VEGFR in human HUVEC grown in serum deprived medium assessed as inhibition of VEGF165-induced RB phosphorylation at 50 nM after 15-30 mins by Western blot analysis
HUVEC [17] = test: Induction of apoptosis in human HUVEC grown in serum deprived medium assessed as caspase 3 activity at 50 nM after 8 hrs by spectrofluorometry; assay type: functional, cell-based; method in brief: as §2
HUVEC [18] = test: Inhibition of VEGF165-induced cell proliferation in human HUVEC grown in serum deprived medium at 50 nM after 24 hrs; assay type: functional, cell-based; method in brief: as §3
HUVEC [19] = test: Inhibition of VEGF165 induced cell proliferation in human HUVEC grown in serum deprived medium at 50 nM after 48 hrs; assay type: functional, cell-based; method in brief: as §3
Endothelial cell = test: Antiangiogenic activity against VEGF165-induced CD1 nude mouse endothelial cells at 200 nM after 21 days by FITC-based fluorescence microscopy

Activity (HUVEC [1]) | half-life [14] | Compound | inhibition (HUVEC [2]) | inhibition (HUVEC [3]) | Activity (HUVEC [4]) | Activity (HUVEC [5]) | inhibition (INH) (HUVEC [6]) | inhibition (INH) (HUVEC [7]) | TGI (A-375 [8]) | TGI (A-375 [9]) | inhibition (INH) (A-375 [10]) | inhibition (HUVEC [11]) | inhibition (HUVEC [12]) | inhibition (HUVEC [13]) | Activity [15] | inhibition (HUVEC [16]) | Activity (HUVEC [17]) | inhibition (HUVEC [18]) | inhibition (HUVEC [19]) | Activity (Endothelial cell)
Active | 1.5 h | CC[C@H](C)[C@H](NC(=O)CNC(=O)[C@H](CCCCN)NC(=O)[C@H](Cc1ccc(O)cc1)NC(=O)[C@H](C)NC(=O)[C@H](CC(C)C)NC(=O)[C@H](CCC(N)=O)NC(=O)[C@H](Cc1ccc(O)cc1)NC(=O)[C@H](CC(C)C)NC(=O)[C@H](CCC(=O)O)NC(=O)[C@H](CCSC)NC(=O)[C@H](Cc1c[nH]c2ccccc12)NC(=O)[C@@H](NC(=O)[C@H](CC(C)C)NC(=O)[C@H](CCCCN)NC(C)=O)[C@@H](C)O)C(N)=O (Ac-KLTWMELYQLAYKGI-NH2) | Active | Active | Active | Active | 40% | >85% | 36% | 47% | 50% | Active | Active | Active | 85% | Active | – | – | – | –
inactive | – | CC[C@H](C)[C@H](NC(=O)[C@@H](NC(=O)[C@H](C)NC(=O)[C@H](Cc1ccc(O)cc1)NC(=O)CNC(=O)[C@H](CC(C)C)NC(=O)[C@H](CCC(=O)O)NC(=O)[C@H](CC(C)C)NC(=O)[C@H](Cc1ccc(O)cc1)NC(=O)[C@H](CCSC)NC(=O)[C@H](CCC(N)=O)NC(=O)[C@H](CCCCN)NC(C)=O)[C@@H](C)O)C(=O)N[C@@H](CCCCN)C(=O)N[C@@H](Cc1c[nH]c2ccccc12)C(=O)N[C@@H](CC(C)C)C(N)=O (Ac-KQMYLELGYATIKWL-NH2) | inactive | inactive | – | inactive | – | – | inactive | – | – | – | – | – | – | – | inactive | inactive | inactive | inactive
